Assay results: ChEMBL document CHEMBL1122650, “Synthesis and central nervous system properties of 2-[(alkoxycarbonyl)amino]-4(5)-phenyl-2-imidazolines” (J Med Chem, 1984)
The source made the active and inactive calls. No cut-off for these calls is given here.

How the values were obtained:
[1] = HPLC capacity factor (k'); format: ADME
Mus musculus [2] = species on record: Mus musculus; experiment: Evaluated for antagonism of reserpine induced hypothermia; format: functional
How it was run: (§1)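 Male HLa (ICR) BR mice, 18-24 g, in groups of eight; reserpine 5 mg/kg ip given 2 h before oral test compound as aqueous solution. Rectal temperature taken hourly; 1-4-h hypothermia assessed by analysis of variance.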

Mus musculus [3] = experiment: Mouse behavior activity was determined; I=inactive at a dose of 50 mg/Kg; format: functional, organism-based
[4] = Compound was evaluated for lethal dose in mouse in groups of ten (values in parentheses indicates 95% confidence limits); format: toxicity, organism-based; conditions: in vivo
Mus musculus [5] = species on record: Mus musculus; experiment: Compound was evaluated for antagonism of reserpine induced hypothermia.; format: functional; how it was run: as §1
Mus musculus [6] = species on record: Mus musculus; experiment: Righting ability was determined in mice before rapid rolling (unaroused); format: functional
How it was run: (§2)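 Male Simonsen (ICR) fBR mice, 18-24 g, groups of ten, dosed with aqueous compound. Righting ability checked before (unaroused) and after (aroused) rapid rolling in the hand; ED50 by Litchfield-Wilcoxon method.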

[7] = Lethal dose in mouse, in groups of ten; format: toxicity, organism-based; conditions: in vivo
Mus musculus [8] = species on record: Mus musculus; experiment: Mouse behavior activity was determined;D= Depressant; format: functional, organism-based
How it was run: (§3)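 Male Simonsen (ICR) fBR mice, 18-24 g, groups of three, given 3, 10, 30, 100, 300 or 1000 mg/kg ip as aqueous solution and observed for behavioral profile; deaths followed up to 7 days.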

Mus musculus [9] = species on record: Mus musculus; experiment: Compound was evaluated for maximal electroshock antagonism (MES) against mice; format: functional
How it was run: (§4)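 Male HLa (ICR) BR mice, groups of eight to ten, dosed ip (aqueous solution) 15 min before transcorneal electroshock (50 mA, 0.2 s). End point: abolition of tonic hind-limb extension; quantal ED50 by Litchfield-Wilcoxon.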

Mus musculus [10] = species on record: Mus musculus; experiment: Mouse behavior activity was determined; Stimulant Weak; format: functional, organism-based; how it was run: as §3
Mus musculus [11] = species on record: Mus musculus; experiment: Mouse behavior activity was determined; ST= Stimulant, D = Depressant; format: functional, organism-based; how it was run: as §3
Mus musculus [12] = species on record: Mus musculus; experiment: Compound was evaluated for maximal electroshock antagonism (MES) against mice (values in parentheses indicates 95% confidence limits); format: functional
How it was run: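 Male HLa (ICR) BR mice, groups of eight to ten, given compound ip as aqueous solution 15 min before transcorneal electroshock (50 mA, 0.2 s). End point was abolition of tonic hind-limb extension; quantal ED50 derived by Litchfield-Wilcoxon.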

Mus musculus [13] = species on record: Mus musculus; experiment: Compound was evaluated for antagonism of reserpine induced hypothermia; I = inactive; format: functional, organism-based; how it was run: as §1
Mus musculus [14] = species on record: Mus musculus; experiment: Mouse behavior activity was determined; Inactive; format: functional, organism-based; how it was run: as §3
Mus musculus [15] = species on record: Mus musculus; experiment: Compound was evaluated for maximal electroshock antagonism (MES) against mice; Inactive; format: functional, organism-based; how it was run: as §4
Mus musculus [16] = species on record: Mus musculus; experiment: Mouse behavior activity was determined; D=Depressant.; format: functional, organism-based; how it was run: as §3
Mus musculus [17] = experiment: Compound was evaluated in vivo for reserpine hypothermia after oral administration in mouse.; format: functional; how it was run: as §1
Mus musculus [18] = experiment: Compound was evaluated in vivo for reserpine hypothermia after oral administration in mouse. Minimum active dose was reported; Inactive; format: functional, organism-based; how it was run: as §1
Mus musculus [19] = species on record: Mus musculus; experiment: Evaluated for antagonism of reserpine induced hypothermia;I= Inactive; format: functional, organism-based; how it was run: as §1
Mus musculus [20] = species on record: Mus musculus; experiment: Compound was evaluated for antagonism of reserpine induced hypothermia;I= Inactive.; format: functional, organism-based
How it was run: (§5)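 Male HLa (ICR) BR mice (18-24 g), groups of eight, dosed ip with 5 mg/kg reserpine 2 h before oral test compound given as aqueous solution. Rectal temperature measured hourly; 1-4-h thermia assessed by analysis of variance.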

Mus musculus [21] = species on record: Mus musculus; experiment: Mouse behavior activity was determined; Dwk= Depressant Weak.; format: functional, organism-based; how it was run: as §3
Mus musculus [22] = experiment: Compound was evaluated in vivo for reserpine hypothermia after oral administration in mouse. Minimum active dose was reported; 10-30% reduction.; format: functional, organism-based; how it was run: as §1
Mus musculus [23] = species on record: Mus musculus; experiment: Compound was evaluated for maximal electroshock antagonism (MES) against mice; Inactive.; format: functional, organism-based; how it was run: as §4
Mus musculus [24] = experiment: Compound was evaluated in vivo for reserpine hypothermia after oral administration in mouse. Minimum active dose was reported, with the percent reversal at 10 mg/kg in parenthesis.; format: functional; how it was run: as §5
Mus musculus [25] = species on record: Mus musculus; experiment: Righting ability was determined in mice […] rapid rolling (aroused); format: functional; how it was run: as §2
Mus musculus [26] = species on record: Mus musculus; experiment: Mouse behavior activity was determined; D = Depressant; format: functional, organism-based
How it was run: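 Male Simonsen (ICR) fBR mice (18-24 g) given 3, 10, 30, 100, 300 or 1000 mg/kg ip as aqueous solution and observed for behaviour in groups of three.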

Mus musculus [27] = species on record: Mus musculus; experiment: Mouse behavior activity was determined; Dwk=Depressant Weak; format: functional, organism-based; how it was run: as §3
Mus musculus [28] = species on record: Mus musculus; experiment: Mouse behavior activity was determined; S-D=Stimulant-Depressant; format: functional, organism-based; how it was run: as §3
Mus musculus [29] = experiment: Compound was evaluated in vivo for reserpine hypothermia after oral administration in mouse. Minimum active dose was reported; rigidity was potentiated by compound.; format: functional, organism-based; how it was run: as §1

Structure (SMILES): COC(=O)NC1=NC(c2ccc(O)c(O)c2)CN1 (stereo not drawn)
- Log k' [1]: -1.51
- HYPO (Mus musculus [2]): >20 mg/kg
- Mouse behavior activity (Mus musculus [3]): inactive
- LD50 [4]: > 1000 mg/kg

Structure (SMILES): CCOC(=O)NC1=NC(c2cccc(Cl)c2)CN1C (stereo not drawn)
- HYPO (Mus musculus [5]): <0.5 mg/kg
- Loss of righting reflex (Mus musculus [6]): 70 mg/kg
- LD50 [7]: 300 mg/kg
- Log k' [1]: 0.78
- Mouse behavior activity (Mus musculus [8]): Depressant
- ED50 (Mus musculus [9]): 74 mg/kg

Structure (SMILES): COC(=O)NC1=NC(c2ccccc2)C(C)N1 (stereo not drawn)
- Mouse behavior activity (Mus musculus [10]): Stimulant Weak
- LD50 [7]: 200 mg/kg
- Log k' [1]: 0.15
- ED50 (Mus musculus [9]): 90 mg/kg

Structure (SMILES): O=C1NC(=O)C(c2ccccc2)(c2ccccc2)N1 [PHENYTOIN]
- Mouse behavior activity (Mus musculus [11]): Stimulant
- ED50 (Mus musculus [12]): 6 mg/kg
- HYPO (Mus musculus [13]): inactive
- LD50 [4]: 700 mg/kg

Structure (SMILES): CCOC(=O)NC1=NC(c2ccc(CO)cc2)CN1C (stereo not drawn)
- LD50 [7]: 500 mg/kg
- Log k' [1]: -0.29
- Mouse behavior activity (Mus musculus [14]): inactive
- ED50 (Mus musculus [15]): inactive

Structure (SMILES): COC(=O)NC1=NC(c2cccc(F)c2)CN1 (stereo not drawn)
- Mouse behavior activity (Mus musculus [16]): Depressant
- LD50 [7]: 200 mg/kg
- ED50 (Mus musculus [17]): 36 mg/kg
- Log k' [1]: -0.1
- ED50 (Mus musculus [9]): 70 mg/kg

Structure (SMILES): COC(=O)NC1=NC(c2ccc(SC)cc2)CN1C (stereo not drawn)
- ED50 (Mus musculus [18]): inactive
- Log k' [1]: 0.61
- ED50 (Mus musculus [9]): 100 mg/kg
- HYPO (Mus musculus [19]): inactive

Structure (SMILES): COC(=O)NC1=NC(c2ccc(Cl)cc2)CN1C (stereo not drawn)
- ED50 (Mus musculus [18]): inactive
- LD50 [7]: 200 mg/kg
- Log k' [1]: 0.54
- Mouse behavior activity (Mus musculus [8]): Depressant
- ED50 (Mus musculus [9]): 66 mg/kg

Structure (SMILES): CC(C)COC(=O)NC1=NC(c2ccccc2)CN1 (stereo not drawn)
- HYPO (Mus musculus [20]): inactive
- Mouse behavior activity (Mus musculus [21]): Depressant
- ED50 (Mus musculus [22]): 10-30% reduction
- LD50 [7]: 700 mg/kg
- Log k' [1]: 0.94
- ED50 (Mus musculus [23]): inactive

Structure (SMILES): COC(=O)NC1=NC(c2ccccc2Cl)CN1 (stereo not drawn)
- Mouse behavior activity (Mus musculus [16]): Depressant
- Loss of righting reflex (Mus musculus [6]): 200 mg/kg
- LD50 [7]: 500 mg/kg
- Log k' [1]: 0.29
- ED50 (Mus musculus [9]): 50 mg/kg

Structure (SMILES): CN1C(=O)CN=C(c2ccccc2)c2cc(Cl)ccc21 [DIAZEPAM]
- ED50 (Mus musculus [24]): 1 mg/kg
- Loss of righting reflex (Mus musculus [25]): 136 mg/kg
- Loss of righting reflex (Mus musculus [6]): 67 mg/kg
- Mouse behavior activity (Mus musculus [26]): Depressant
- ED50 (Mus musculus [12]): 7 mg/kg

Structure (SMILES): COC(=O)NC1=NC(c2ccc([S+](C)[O-])cc2)CN1C (stereo not drawn)
- ED50 (Mus musculus [18]): inactive
- LD50 [7]: > 1000 mg/kg
- Mouse behavior activity (Mus musculus [27]): Depressant Weak
- Log k' [1]: -1.03
- HYPO (Mus musculus [19]): inactive
- ED50 (Mus musculus [15]): inactive

Structure (SMILES): COC(=O)NC1=NC(c2ccccc2[S+](C)[O-])CN1C (stereo not drawn)
- ED50 (Mus musculus [18]): inactive
- Log k' [1]: -0.87

Structure (SMILES): CCCCCCc1ccc(C2CN=C(NC(=O)OC)N2)cc1 (stereo not drawn)
- LD50 [7]: 200 mg/kg
- Mouse behavior activity (Mus musculus [27]): Depressant - weak
- Log k' [1]: 2.28
- ED50 (Mus musculus [23]): inactive
- HYPO (Mus musculus [19]): inactive

Structure (SMILES): CCC1(c2ccccc2)C(=O)NC(=O)NC1=O [PHENOBARBITAL]
- ED50 (Mus musculus [24]): 22 mg/kg
- Loss of righting reflex (Mus musculus [25]): 107 mg/kg
- Loss of righting reflex (Mus musculus [6]): 60 mg/kg
- Mouse behavior activity (Mus musculus [26]): Depressant
- ED50 (Mus musculus [12]): 15 mg/kg
- LD50 [4]: 222 mg/kg

Structure (SMILES): CCOC(=O)NC1=NC(c2ccccc2)CN1C (stereo not drawn)
- Loss of righting reflex (Mus musculus [6]): 100 mg/kg
- Mouse behavior activity (Mus musculus [28]): Stimulant-Depressant
- LD50 [7]: 200 mg/kg
- Log k' [1]: 0.41
- HYPO (Mus musculus [2]): <0.5 mg/kg
- P (Mus musculus [29]): rigidity was potentiated by compound
- ED50 (Mus musculus [9]): 78 mg/kg

Structure (SMILES): COC(=O)NC1=NC(c2ccc(C)cc2)CN1 (stereo not drawn)
- Mouse behavior activity (Mus musculus [21]): Depressant - weak
- LD50 [7]: > 1000 mg/kg
- Log k' [1]: 0.3
- HYPO (Mus musculus [2]): >20 mg/kg
- ED50 (Mus musculus [23]): inactive
